High-throughput results from PubChem.
CHO parental Ca – signal in parental CHO cells, OX1R antagonist counter-screen | parental CHO-K1, ATP-induced calcium, Fluo-8 fluorescence | inhibition, % at 5.6 µM | 0.63% of 330,000 active | AID 463079;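 active means inhibition above that plate's mean sample inhibition plus 3 SD, cut at about 26% in these data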;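 further: 0% = ATP-challenged DMSO wells and 100% = DMSO wells without ATP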
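Test system: parental CHO cells; detection: calcium-sensitive Fluo-8 fluorescence; evaluation: percent inhibition of calcium signal; also added: ATP as calcium-mobilizing challenge; repeats: one well per compound; control set: ATP-challenged DMSO wells low, unchallenged DMSO wells high; compound: single nominal dose of 5.6 µM per compound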
OX1R antag-1 – blocks the human orexin 1 receptor; O43613; CHO/OX1R cells, Fluo-8 calcium fluorescence, orexin A; inhibition, % at 5 µM; 0.43% of 330,000 active;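 active means inhibition above its plate's threshold, mean inhibition of all tested compounds on the plate plus 3 SD, cut at about 37% in these data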;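 further: 0% = orexin A challenge wells and 100% = SB-334867-A antagonist wells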
Target sequence (O43613 whole entry, looked up): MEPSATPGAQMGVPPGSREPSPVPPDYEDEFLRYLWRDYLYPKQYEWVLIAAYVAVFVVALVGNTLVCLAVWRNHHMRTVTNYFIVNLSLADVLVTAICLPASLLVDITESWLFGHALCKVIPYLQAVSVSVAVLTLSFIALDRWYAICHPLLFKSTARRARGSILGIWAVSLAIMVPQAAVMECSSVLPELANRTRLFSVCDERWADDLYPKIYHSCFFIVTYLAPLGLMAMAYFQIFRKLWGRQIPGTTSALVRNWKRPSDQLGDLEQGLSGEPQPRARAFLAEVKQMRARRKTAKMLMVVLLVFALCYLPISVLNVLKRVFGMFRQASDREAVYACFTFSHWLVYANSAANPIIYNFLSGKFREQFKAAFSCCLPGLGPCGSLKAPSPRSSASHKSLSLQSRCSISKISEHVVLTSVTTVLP
M1 PAM parental – M1 PAM counterscreen hit in parental CHO-K1 cells; AID 602247; activation, % at 3 µM; ATP EC20, Fluo-8 calcium fluorescence; 0% at ATP EC20, 100% at ATP max; 0.02% of 360,000 active;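 active means activation above the run cutoff, the mean activation of all test compounds plus 3 SD, cut at about 40% in these data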;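 further: peak over basal fluorescence ratio in a 140 s read after ATP addition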
CHO-K1 Ca antag – counter-screen for M1 antagonists: effect in parental CHO-K1 cells | 0.6% of 360,000 active | inhibition, % at 3 µM | ATP-induced calcium, Fluo-8 fluorescence;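 active means inhibition above a per-plate cutoff, the plate's mean sample inhibition plus 3 SD, cut at about 24% in these data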;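 further: 0% = DMSO plus EC80 ATP and 100% = DMSO alone without ATP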
CHO-K1 Ca ag – counter-screen for M1 agonists: effect in parental CHO-K1 cells. Fluo-8 calcium fluorescence; scaled to maximal ATP response, vehicle zero. activation, % at 3 µM. 0.48% of 360,000 active; in the data active means activation above about 15%;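 further: untransfected CHO-K1 host cells lacking M1 receptor as counterscreen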
OX1R antag-2 – antagonists of human orexin 1 receptor (OX1R). O43613. 1.8% of 330,000 active. OX1R-expressing cells, FRET antagonist read-out. inhibition, % at 6.6 µM; in the data active means inhibition mostly above about 38%, no sharp cut-off; inactive means mostly below about 40%;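 further: 0% = agonist challenge alone and 100% = reference antagonist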
* = called active by the depositor; / = no result shown. Only some compounds are listed: those with a hit (about 2.9% of all), similar ones and a draw of the others.

SMILES	CHO parental Ca	OX1R antag-1	M1 PAM parental	CHO-K1 Ca antag	CHO-K1 Ca ag	OX1R antag-2
CN(C)C(=O)c1cc([N+](=O)[O-])ccc1O	-18.1	-4.1	2.9	-10.7	0.1	17.4
CCn1c(SC(C)C(=O)Nc2ccc(N3CCOCC3)cc2)nnc1C1CC1 (stereo unspecified)	-10.5	-5.5	3.8	-1.4	-0.3	-5.8
COc1cc(C(=S)N2CCOCC2)cc(Br)c1OS(=O)(=O)c1ccccc1	5.3	17.6	28.6	-10.2	5.6	34.8*
Cc1ccc(CC(=O)Nc2ncc([N+](=O)[O-])s2)cc1	9.8	-10.2	4.2	-13.0	12.8	40.4*
O=C(Nc1cccc2ccccc12)/C(=C\c1cccc([N+](=O)[O-])c1)NC(=O)c1cccs1	-8.2	19.4	9.8	-0.1	3.4	56.5*
C=CCc1cccc(/C=N/NC(=O)c2ccccc2OC)c1O	-12.8	-25.8	12.0	1.3	1.4	25.6
COc1ccc(S(=O)(=O)N2CCN(C(=O)c3cccnc3)CC2)cc1OC	0.1	-21.9	9.2	-10.2	1.2	-7.0
O=C(Nc1ccc([N+](=O)[O-])cc1)Nn1cnnc1	-7.3	-16.4	-2.7	10.8	0.1	22.9
O=C(c1cccs1)N1CCCC(c2nc3c(nnn3Cc3ccccc3Cl)c(=O)[nH]2)C1 (stereo unspecified)	-28.6	-36.2	16.4	2.2	1.1	7.3
O=C(NNc1ccc([N+](=O)[O-])cc1[N+](=O)[O-])c1ccco1	-6.8	-19.9	-5.0	4.1	8.2	86.5*
CCCN1/C(=C(\C#N)C2=NS(=O)(=O)c3ccccc32)N(C)c2ccccc21	/	/	23.4	-15.8	0.8	/
O=C(Nc1cc(Cl)cc(Cl)c1)Nc1cnccn1	35.9*	30.4	-28.1	29.6*	0.7	39.1
CCn1c(SCc2cccc(C)c2)nnc1-c1ccc(C)cc1	-14.3	-15.8	18.7	-2.7	16.2*	12.3
Cc1cc(NC(=O)NC2CC(=O)N(c3ccc4c(c3)OCCO4)C2)no1 (stereo unspecified)	0.3	3.5	1.8	-10.7	0.0	7.6
Cn1nc(C(=O)N2CCOCC2)c([N+](=O)[O-])c1C(=O)N1CCOCC1	-3.1	6.8	-1.2	2.9	0.1	0.3
CC(C)(C)c1nc(Sc2ncccc2[N+](=O)[O-])n[nH]1	-2.3	-6.3	-10.6	-2.4	3.0	30.1
O=C1OC(c2ccccc2)(c2ccc(O)cc2)c2ccccc21 (stereo unspecified)	/	/	-19.5	7.7	-0.7	/
CC(OC(=O)Nc1cccc(Cl)c1)C(=O)O (stereo unspecified)	0.7	-2.5	-3.3	4.5	0.3	-5.1
CC(C)(C)NC(=O)C(c1ccc(O)cc1)N(C(=O)CCC(=O)Nc1ccccn1)c1ccc(F)cc1 (stereo unspecified)	-24.4	-17.4	-8.8	16.7	0.1	2.7
CCCC(=O)Nc1nc2ccc3nc(C)sc3c2s1	3.7	-11.5	16.8	-4.3	-0.1	31.3
CC(C)CCOc1ccc(C(=O)N2CCN(c3ncccn3)CC2)cc1	-21.9	-26.3	4.0	-1.7	-0.1	-0.3
CCOC(=O)c1[nH]c2ccc(C(=O)OC)cc2c1C(=O)OCC	-20.1	-48.9	-12.9	25.2*	-0.9	24.1
O=C(OCC(=O)N1CCOCC1)c1ccc(Cl)cc1[N+](=O)[O-]	3.3	-10.8	1.6	-7.0	0.9	32.0
O=C(CSc1nc2ccc(Cl)cc2[nH]1)c1c[nH]c2ccccc12	-9.2	-4.2	4.5	-13.7	4.3	41.3*
CN(C)S(=O)(=O)c1cccc(C(=O)OCC(=O)Nc2sccc2C(N)=O)c1	0.2	14.1	-5.8	20.3	20.9*	36.7
SMILES	CHO parental Ca	OX1R antag-1	M1 PAM parental	CHO-K1 Ca antag	CHO-K1 Ca ag	OX1R antag-2
COc1ccc(S(=O)(=O)N2CCN(c3c(C)cccc3C)CC2)cc1OC	45.3*	-34.3	27.7	-9.6	1.1	13.5
O=C(NC1CCOC1=O)OCc1ccccc1 (stereo unspecified)	/	/	8.2	-8.9	0.4	/
Cc1cccc(NC(=S)NNc2ncc(C(F)(F)F)cc2Cl)c1	2.4	-10.5	-3.3	4.3	4.5	1.5
Cc1cc(C)cc(NC(=O)c2cc(C)n(Cc3cccs3)c2C)c1	58.6*	9.9	16.9	-9.1	1.0	16.6
CCN(CC(O)CON=C1c2ccccc2-c2ccccc21)S(=O)(=O)c1ccc(C)cc1 (stereo unspecified)	-20.4	25.7	8.6	-1.7	1.4	72.7*
CCOC(=O)C1(CC2CCCCO2)CCN(C(=O)Nc2ccc(C)c(C)c2)CC1 (stereo unspecified)	-16.2	-29.5	-0.9	0.4	1.9	24.3
C=C1CC(C(=O)N/N=C/c2ccc(O)cc2)C1	-5.0	-11.9	-14.9	25.1*	0.0	15.2
COc1ccccc1NC(=O)C1CCCN(S(=O)(=O)c2cccc3nsnc23)C1 (stereo unspecified)	-28.0	-20.8	-0.6	2.2	2.0	51.9
CCN(CC(O)CON=C1c2ccccc2-c2ccccc21)S(=O)(=O)c1ccc(Cl)cc1 (stereo unspecified)	-4.6	-3.1	20.9	-13.9	2.9	30.9
Cc1ccc(NC(=O)COC(=O)CN2C(=O)NC(C)(C)C2=O)cc1S(=O)(=O)N1CCOCC1	-0.6	-11.8	4.5	6.1	19.5*	-1.2
COc1cc([N+](=O)[O-])c2ncsc2c1	-11.3	-7.3	1.0	1.0	-0.1	69.2*
O=C(CNC(=O)c1ccc(S(=O)(=O)N2CCCC2)cc1)N/N=C/c1c(Cl)cccc1Cl	-3.2	-0.9	-14.5	20.9	19.6*	13.0
CCOc1ccc(NS(=O)(=O)c2ccc(NC(=S)NC(=O)C(C)C)cc2)cc1	5.8	20.1	0.6	2.5	2.8	4.6
CCN(CC)S(=O)(=O)c1ccc2oc(SCc3ccc(F)cc3)nc2c1	39.8*	19.9	6.7	3.3	1.4	29.2
O=S(=O)(/C=C/c1ccccc1)c1ccccc1	14.1	-2.3	-2.6	-5.6	0.1	9.1
CC(C(=O)Nc1ccc(S(=O)(=O)N2CCCC2)cc1)N1CCCC(C(N)=O)C1 (stereo unspecified)	/	/	-30.1	7.4	0.4	/
CCn1c(SCc2cccc(F)c2)nnc1-c1ccncc1	/	/	6.7	-8.0	0.7	/
Cc1cc(OC(F)F)ccc1NC(=O)Nc1ccc([N+](=O)[O-])cc1	56.8*	32.1	2.8	21.7	14.2	24.0
CCOc1ccc(CCNC(=O)CS(=O)Cc2nc(-c3ccc(C)cc3)oc2C)cc1OCC (stereo unspecified)	-30.6	-1.4	-2.2	-6.4	-0.5	26.7
CC(=O)N1CCN(C(=O)COC(=O)/C=C/c2ccccc2[N+](=O)[O-])CC1	1.2	5.2	2.3	-12.4	1.1	36.9*
O=C1c2ccccc2-c2nc3ccccc3cc21	-2.9	-2.9	-6.4	9.8	1.0	58.5*
O=C(N/N=C/c1c(O)ccc2ccccc12)c1ccc[n+](CCO)c1	-0.3	-6.1	23.0	-15.7	-0.2	57.3*
